This is a sample that favours compounds with a hit; in the whole collection about 11% have one here.
M1 antag – M1 muscarinic receptor (rat) antagonism. P08482. CHO-M1 cells, Fluo-4 calcium, ACh EC80 antagonist mode; stronger effect = lower value. hit rate 3.4% among 64,000. B-score at 10 µM. AID 628;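 active = calcium fluorescence response, raw or row-and-column corrected B-score, differing from the plate sample mean either way at a set confidence level, mostly lower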
S1P3 ag – activates the human S1P3 receptor; AID 373; S1P3 NFAT-BLA reporter cells, agonism, FRET ratio; relative to 1 µM S1P, basal subtracted; Q99500; hit rate 0.1% among 60,000; activation, % at 4.5 µM;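 active = activation above the screen-wide mean plus 3 SD, cut at about 4.5% in these data, passing the limit was not always enough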
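Measure – % activation relative to 1 µM S1P (100%), per plate · System – stable CHO line with human S1P3, Gα16, NFAT-BLA reporter · Timing – cells plated overnight, compound 4 h 37 °C, substrate 2 h RT · Technique – fluorescent BLA substrate, ex 405 nm, em 460/535 nm ratio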
S1P1 ag-PAM – S1P1 (human) agonism or agonism potentiation; S1P1 CRE-bla cells, forskolin, beta-lactamase FRET, potentiator mode; S1P1 agonist co-added at EC20, 2 nM; 100% = saturating reference agonist, 0% = basal; activation, % at 9.5 µM; hit rate 0.57% among 56,000;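 active = activation above a cutoff set at the mean activation of all tested compounds plus 3 SD, cut at about 54% in these data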;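 note: forskolin at 4 µM as EC80 and the EC20 agonist is SEW2871; 100% = SEW2871 at its EC100 plus forskolin at EC80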
D1 mod – allosteric modulators of human D1 dopamine receptor; P21728; HEK293 D1, CRE-luciferase, dopamine EC30 potentiation; actives deviate in either direction; B-score at 10 µM; hit rate 5.9% among 58,000; AID 641;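 active = luminescence count or its row- and column-corrected plate score outside the 99.7% band of the plate's sample wells, on either side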
Target sequence (P21728 whole entry, looked up): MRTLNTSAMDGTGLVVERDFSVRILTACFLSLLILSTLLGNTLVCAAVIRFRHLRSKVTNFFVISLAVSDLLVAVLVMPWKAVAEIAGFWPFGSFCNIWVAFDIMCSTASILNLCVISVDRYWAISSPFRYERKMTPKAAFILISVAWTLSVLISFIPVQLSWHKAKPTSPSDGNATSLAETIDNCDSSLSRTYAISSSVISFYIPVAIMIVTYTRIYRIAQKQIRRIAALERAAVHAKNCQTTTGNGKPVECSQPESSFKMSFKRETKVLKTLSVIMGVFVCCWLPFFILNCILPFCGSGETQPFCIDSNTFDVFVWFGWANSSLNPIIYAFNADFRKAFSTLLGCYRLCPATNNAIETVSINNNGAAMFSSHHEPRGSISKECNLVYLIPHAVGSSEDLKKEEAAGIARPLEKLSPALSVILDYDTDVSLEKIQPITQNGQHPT
M1 ag – activates the M1 muscarinic receptor. CHO-M1 cells, Fluo-4 calcium fluorescence, agonist mode; stronger effect = higher value. B-score at 10 µM. hit rate 3% among 64,000;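 active = fluorescence rise, raw or as B-score row- and column-corrected plate score, outside the 99.7% band of its plate's samples, either direction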
M1 ag confirm – confirmation of rat M1 muscarinic receptor agonists. AID 1488. hit rate 19% among 1,700. CHO-M1 cells, Fluo-4 calcium fluorescence, agonist mode; actives lie on both sides. fluorescence change (max-min) at 10 µM. shares compounds with M1 ag;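 active = fluorescence change differs from the solvent-only DMSO control mean at a set confidence level in both duplicate runs; inconclusive = differs from solvent-only control mean in just one of two runs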;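 note: an EC20 dose of acetylcholine follows compound addition during the same imaging run; raw fluorescence intensity difference in instrument units with no normalization to controls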
M4 agonist ctr – rat M4 muscarinic agonism, M1 counter-screen. fluorescence change (max-min) at 10 µM. AID 1741. hit rate 9% among 1,700. shares compounds with M1 ag. CHO M4/Gqi5 cells, Fluo-4 calcium fluorescence, agonist mode; actives lie on both sides;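 active = fluorescence change differing from the plate's solvent-only control wells at 99.7% confidence in both duplicates, whether higher or lower; inconclusive = differs from solvent controls in only one of two duplicates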
* marks the source's active call; other numbers are inactive results.

How did C#CCNc1nc(C)nc2c1nnn2Cc1ccccc1F do in these assays?
M1 antag: 0.12; S1P3 ag: 0; S1P1 ag-PAM: -14; D1 mod: 3.6; M1 ag: 0.037

What do the screens show for `COc1cccc(C2NC(=O)NC(O)(C(F)(F)F)C2C(=O)c2cccnc2)c1OC` (centres undefined)?
M1 antag: 0.79; S1P3 ag: -1; D1 mod: 1.9; M1 ag: 1.9

Results for C#CC1(O)CC(C)N(C)C(C)C1 (centres undefined) ?
M1 antag: 0.28; S1P3 ag: -1; S1P1 ag-PAM: -2; D1 mod: -1.5; M1 ag: 2.4*; M1 ag confirm: -11; M4 agonist ctr: -24

How did Cc1cc(C)c(NC(=O)c2ccc(S(=O)(=O)N3CCOCC3)cc2)c(C)c1 do in these assays?
M1 antag: -0.056; S1P3 ag: -1; S1P1 ag-PAM: 10; D1 mod: -0.014; M1 ag: -0.79

Results for COc1ccc(NC(=O)c2[nH]c(C)c(C(C)=O)c2C)cc1Cl ?
M1 antag: -3.1*; M1 ag: 5.5*; M1 ag confirm: -2.4; M4 agonist ctr: -16

Results for CCOC(=O)N1CCN(S(=O)(=O)c2cccc3ccc(C)nc23)CC1 ?
M1 antag: 0.22; S1P3 ag: 1; S1P1 ag-PAM: -14; D1 mod: -0.041; M1 ag: 0.017

How did Cc1cc(Cl)ccc1OCC(=O)N1CCCCC1 do in these assays?
M1 antag: 0.85; S1P3 ag: -1; S1P1 ag-PAM: -9; D1 mod: 1.4; M1 ag: 2.2*; M1 ag confirm: inconclusive; M4 agonist ctr: -29

What do the screens show for `CCCCCSc1nc2c(c(=O)[nH]c(=O)n2C)n1C`?
M1 antag: 0.025; S1P3 ag: -1; S1P1 ag-PAM: -11; D1 mod: 2.5; M1 ag: 2.7

How did Cc1nc2ccc(NC(=O)c3c(-c4ccccc4)noc3C)cc2s1 do in these assays?
M1 antag: 0.89; S1P3 ag: 1; S1P1 ag-PAM: 5; D1 mod: -0.34; M1 ag: 4.1*; M1 ag confirm: -28; M4 agonist ctr: -31

Results for COc1ccc2cc3cc(C(=O)NCc4ccc5c(c4)OCO5)oc3nc2c1 ?
M1 antag: -0.51; S1P3 ag: 0; S1P1 ag-PAM: 5; D1 mod: 0.79; M1 ag: 2.1*; M1 ag confirm: inconclusive; M4 agonist ctr: -46

Results for Cc1cc(=O)[nH]c(S/C=C/c2ccccc2)n1 ?
M1 antag: -0.19; S1P3 ag: 1; S1P1 ag-PAM: 4; D1 mod: -2.7; M1 ag: 0.31

Results for O=C(NCC1CCS(=O)(=O)C1)Oc1ccccc1 (centres undefined) ?
M1 antag: 0.24; S1P3 ag: -1; S1P1 ag-PAM: -15; D1 mod: 0.012; M1 ag: 0.007

What do the screens show for `Cc1ccc(Cl)cc1N1CCN(C(=O)c2cc3c(=O)n(C)c4ccccc4c3n2C)CC1`?
M1 antag: -1.7; S1P3 ag: -1; S1P1 ag-PAM: -4; D1 mod: -4*; M1 ag: 7.4*; M1 ag confirm: -11; M4 agonist ctr: -56

Results for CCOC(=O)C1CCCN(Cc2cc(Br)c(OC)cc2OC)C1 (centres undefined) ?
M1 antag: -1.2; S1P3 ag: 0; D1 mod: -0.65; M1 ag: 7.9*; M1 ag confirm: 46; M4 agonist ctr: inconclusive

Results for CN1C(=S)SC(N(O)C(=O)NC2CCCCC2)C1(C)C (centres undefined) ?
M1 antag: -0.43; S1P3 ag: -2; S1P1 ag-PAM: -10; D1 mod: 0.43; M1 ag: -0.3

What do the screens show for `COc1ccccc1N1CCN(c2ncnc3nc[nH]c23)CC1`?
M1 antag: 0.01; S1P3 ag: -1; S1P1 ag-PAM: 7; D1 mod: 1.5; M1 ag: 3*; M1 ag confirm: inconclusive; M4 agonist ctr: -40

How did Cc1nn(Cc2ccc(F)cc2)c(C)c1NC(=O)c1noc2c1CCCCC2 do in these assays?
M1 antag: 0.091; S1P3 ag: 0; S1P1 ag-PAM: 14; D1 mod: 0.18; M1 ag: 5.9*; M1 ag confirm: -6.7; M4 agonist ctr: -40

Results for CCN(C(=O)c1cc2cccc(OC)c2oc1=O)c1ccccc1 ?
M1 antag: 0.22; S1P3 ag: -1; S1P1 ag-PAM: -15; D1 mod: 0.32; M1 ag: 0.018

How did c1ccc2c(c1)OCC(c1nnc3sc(-c4cnccn4)nn13)O2 (centres undefined) do in these assays?
S1P3 ag: 0; D1 mod: 0.59

How did COCCn1c(C)cc(C(=O)CSc2nc(C)nc3sc4c(c23)CCC4)c1C do in these assays?
M1 antag: 0.52; S1P3 ag: -2; S1P1 ag-PAM: -10; D1 mod: 1.5; M1 ag: -0.02

How did O=C(CCCn1c(=S)[nH]c2cc3c(cc2c1=O)OCO3)N1CCN(c2ccccc2)CC1 do in these assays?
M1 antag: -0.62; D1 mod: 0.029; M1 ag: 3.2*; M1 ag confirm: inconclusive; M4 agonist ctr: -60

Results for COc1ccccc1N1CCN(c2ncnc3c2oc2ccccc23)CC1 ?
M1 antag: -1.1; S1P3 ag: -1; S1P1 ag-PAM: 22; D1 mod: -0.16; M1 ag: 3.9*; M1 ag confirm: -29*; M4 agonist ctr: -62

What do the screens show for `COc1ccc(S(=O)(=O)Cc2ccc(C(=O)N3CCN(c4cccc(C)c4)C(C)C3)o2)cc1` (centres undefined)?
M1 antag: -1.4; S1P3 ag: 0; S1P1 ag-PAM: 10; D1 mod: -1.7; M1 ag: 3.4*; M1 ag confirm: inconclusive; M4 agonist ctr: -35

How did Cc1ccc(C)c(S(=O)(=O)Nc2ccc3scnc3c2)c1 do in these assays?
M1 antag: 0.45; S1P3 ag: -1; D1 mod: 1.1; M1 ag: 0.87

How did COc1cccc(C(=O)Nc2ccc(-c3nnc(-c4ccco4)o3)cc2)c1 do in these assays?
M1 antag: -0.041; S1P3 ag: -3; S1P1 ag-PAM: 20; M1 ag: 5.6*; M1 ag confirm: -18; M4 agonist ctr: inconclusive

Results for CCOC(=O)c1oc2ccc(S(=O)(=O)N3CCC(C)CC3)cc2c1C ?
M1 antag: -0.57; D1 mod: 1.4; M1 ag: -0.13

Compound activity deposited in PubChem BioAssay by several laboratories.
